Laboratory results: ChEMBL document CHEMBL1681759, “Synthesis and biological evaluation of benzimidazole-5-carbohydrazide derivatives as antimalarial, cytotoxic and antitubercular agents” (Bioorg Med Chem, 2011)
Converted amounts (≈) assume the structure as drawn.

Key:
Plasmodium berghei [1] = assay: Antimalarial activity against chloroquine-susceptible Plasmodium berghei ANKA infected in Balb-C mouse assessed as mouse survival days at 20 mg/kg, ip qd for 4 days […] relative to untreated control; type: functional; conditions: route intraperitoneal
Plasmodium berghei [2] = assay: Antimalarial activity against chloroquine-susceptible Plasmodium berghei ANKA infected in Balb-C mouse; type: functional, organism-based
Summary of the method: (§1)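 Balb-C mice (18–23 g, n = 6) were infected iv in the caudal vein with 10⁶ P. berghei ANKA-infected RBCs. Dosing started 2 h post-infection: 20 mg/kg ip once daily for 4 days, DMSO stock diluted in Saline-Tween 20 (2%). Chloroquine 25 mg/kg served as positive control; untreated mice were controls. Parasitemia was read on day 4 from Giemsa smears, and survival days were recorded.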

Plasmodium berghei [3] = assay: Antimalarial activity against chloroquine-susceptible Plasmodium berghei ANKA infected in Balb-C mouse assessed as inhibition parasitemia at 20 mg/kg, ip qd for 4 days […]; type: functional; conditions: 96 h, route intraperitoneal; summary of the method: as §1
[4] = Inhibition of beta-hematin formation assessed as inhibition of […] polymerization at […] after 48 hrs; type: functional
Summary of the method: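 Hemin chloride (50 µL, 4 mM in DMSO) was mixed in triplicate with compound in DMSO; water or DMSO served as controls. Reaction was started with acetate buffer (0.2 M, pH 4.4) and run 37 °C for 48 h. The pellet was DMSO-washed twice, dissolved in 0.2 N NaOH, diluted 1:2 in 0.1 N NaOH, and read at 405 nm as % inhibition of FP polymerization.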

Plasmodium berghei [5] = assay: Antimalarial activity against chloroquine-susceptible Plasmodium berghei ANKA assessed as inhibition of trophozoite extract-mediated mouse hemoglobin hydrolysis at 10 mM after 18 hrs by SDS-PAGE; type: functional
Summary of the method: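 Trophozoite extract came from P. berghei-infected mouse blood at 30–50% parasitemia: RBCs percoll-purified (80–70%), saponin-lysed, then freeze–thawed three times. Substrate was native haemoglobin from uninfected mouse erythrocytes lysed in water. The mix held GSH and acetate buffer (0.2 M, pH 5.4). Compound was added in DMSO and incubated 37 °C, 18 h. Reactions were stopped with reduced sample buffer.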

[6] = system: Mycobacterium tuberculosis; assay: Antimycobacterial activity against Mycobacterium tuberculosis H37Rv after 5 days by tetrazolium microplate assay; type: functional; conditions: 120 h
Summary of the method: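 Tetrazolium microplate assay run in 7H9GC broth. DMSO stocks (4 mg/mL) were diluted to final 0.4–25 µg/mL. Isoniazid (0.125–32 µg/mL) and rifampin (0.063–16 µg/mL) were positive controls; inoculum-only and DMSO controls were included. Plates were incubated 5 days at 37 °C, then an MTT-Tween 80 mix was added and incubation continued 24 h at 37 °C. Run in triplicate. MIC = lowest concentration preventing the yellow-to-purple colour change.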

[7] = Cytotoxicity against african green monkey Vero cells assessed as growth inhibition after 48 hrs by sulforhodamine B assay; type: cell-based; conditions: chlorocebus sabaeus
Summary of the method: (§2)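 Cells were exposed to serial compound dilutions in 96-well plates for 48 h at 37 °C alongside solvent controls. Growth was read colorimetrically by sulforhodamine B. GI50 is the concentration giving a 50% reduction in absorbance versus solvent-treated controls, derived by linear regression.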

[8] = Cytotoxicity against mouse 3T3 cells assessed as growth inhibition after 48 hrs by sulforhodamine B assay; type: cell-based; conditions: NIH3T3 cells; summary of the method: as §2
M14 = assay: Cytotoxicity against human M14 cells assessed as growth inhibition after 48 hrs by sulforhodamine B assay; type: functional; conditions: M14, 48 h; summary of the method: as §2
K562 = assay: Cytotoxicity against human K562 cells assessed as growth inhibition after 48 hrs by sulforhodamine B assay; type: functional; conditions: K562, 48 h; summary of the method: as §2
DU-145 = assay: Cytotoxicity against human DU145 cells assessed as growth inhibition after 48 hrs by sulforhodamine B assay; type: functional; conditions: DU-145, 48 h; summary of the method: as §2
MCF7 = assay: Cytotoxicity against human MCF7 cells assessed as growth inhibition after 48 hrs by sulforhodamine B assay; type: functional; conditions: MCF7, 48 h; summary of the method: as §2
HT-29 = assay: Cytotoxicity against human HT-29 cells assessed as growth inhibition after 48 hrs by sulforhodamine B assay; type: functional; conditions: HT-29, 48 h; summary of the method: as §2
NCI-H460 = assay: Cytotoxicity against human H460 cells assessed as growth inhibition after 48 hrs by sulforhodamine B assay; type: functional; conditions: NCI-H460, 48 h; summary of the method: as §2

Structure (SMILES) | Survival (Plasmodium berghei [1]) [days] | IC50 (Plasmodium berghei [2]) [µM] | inhibition in vivo at 20 mg/kg (Plasmodium berghei [3]) [%] | inhibition [4] [%] | inhibition at 10000 µM (Plasmodium berghei [5]) [%] | MIC [6] [µg/mL] | GI50 at 48 h [7] [µg/mL] | GI50 at 48 h [8] [µg/mL] | GI50 (M14) [µg/mL] | GI50 (K562) [µg/mL] | GI50 (DU-145) [µg/mL] | GI50 (MCF7) [µg/mL] | GI50 (HT-29) [µg/mL] | GI50 (NCI-H460) [µg/mL]
O=C(NNC(=O)c1ccc2[nH]c(-c3ccc([N+](=O)[O-])o3)nc2c1)c1ccc(Cl)cc1 | 9.8 | 23.4 | 27.4 | 59.6 | 33.8 |  |  |  |  |  |  |  |  | 
O=CNNC(=O)c1ccc2[nH]c(-c3ccc([N+](=O)[O-])o3)nc2c1 | 8.2 | 8.63 | 25.8 | 94 | 24.2 | > 25 | 62.5 (≈ 198 µM) | 62.5 (≈ 198 µM) | 31.2 (≈ 99.1 µM) | 31.2 (≈ 99.1 µM) | 15.6 (≈ 49.6 µM) | 62.5 (≈ 198 µM) | 62.5 (≈ 198 µM) | 31.2 (≈ 99.1 µM)
NNC(=O)c1ccncc1 [ISONIAZID] |  |  |  |  |  | 0.125 (≈ 0.911 µM) |  |  |  |  |  |  |  | 
O=C(NNC(=O)c1ccc2[nH]c(-c3ccc([N+](=O)[O-])s3)nc2c1)c1ccc(Cl)cc1 | 10.8 |  | 13.5 | 25.5 | 12.7 |  |  |  |  |  |  |  |  | 
O=CNNC(=O)c1ccc2[nH]c(-c3ccc([N+](=O)[O-])s3)nc2c1 | 10.04 | 9.88 | 18.7 | 87.4 | 36.2 |  |  |  |  |  |  |  |  | 
O=C(NNC(=O)c1cc2ccccc2cc1O)c1ccc2[nH]c(-c3ccc([N+](=O)[O-])o3)nc2c1 |  |  |  | 31.7 | 12.9 |  |  |  |  |  |  |  |  | 
COc1cc(C(=O)NNC(=O)c2ccc3[nH]c(-c4ccc([N+](=O)[O-])s4)nc3c2)cc(OC)c1OC | 10 | 9.56 | 9.36 | 92.4 |  | > 25 | 31.2 (≈ 62.8 µM) | 31.2 (≈ 62.8 µM) | 62.5 (≈ 126 µM) | 31.2 (≈ 62.8 µM) | 62.5 (≈ 126 µM) | 31.2 (≈ 62.8 µM) | 62.5 (≈ 126 µM) | 62.5 (≈ 126 µM)
O=C(NNC(=O)c1ccc2[nH]c(-c3ccc([N+](=O)[O-])o3)nc2c1)c1ccccc1 | 13.6 | 10.9 | 10.1 | 79.2 | 0 | 12.5 (≈ 31.9 µM) | 31.2 (≈ 79.9 µM) | 31.2 (≈ 79.9 µM) | 15.6 (≈ 39.9 µM) | 15.6 (≈ 39.9 µM) | 15.6 (≈ 39.9 µM) | 62.5 (≈ 160 µM) | 31.2 (≈ 79.9 µM) | 62.5 (≈ 160 µM)
O=C(NNC(=O)c1ccc2[nH]c(-c3ccc([N+](=O)[O-])o3)nc2c1)c1cccc(Oc2ccccc2)c1 | 10.6 | 14.1 | 12.9 | 84.6 |  | > 25 | > 7.8 | > 7.8 | > 7.8 | > 7.8 | > 7.8 | > 7.8 | > 7.8 | > 7.8
COc1cccc(C(=O)NNC(=O)c2ccc3[nH]c(-c4ccc([N+](=O)[O-])s4)nc3c2)c1 | 10.6 | 24.5 | 24.8 | 61.6 | 13.4 | > 25 | > 250 | 15.6 (≈ 35.7 µM) | 15.6 (≈ 35.7 µM) | 15.6 (≈ 35.7 µM) | 62.5 (≈ 143 µM) | 15.6 (≈ 35.7 µM) | 31.2 (≈ 71.4 µM) | 62.5 (≈ 143 µM)
O=C(NNC(=O)c1ccc2[nH]c(-c3ccc([N+](=O)[O-])o3)nc2c1)c1cccc(Cl)c1 | 12.4 | 10.3 | 3.38 | 73.4 | 39 |  |  |  |  |  |  |  |  | 
O=C(O)c1ccc2[nH]c(-c3ccc([N+](=O)[O-])s3)nc2c1 | 12.2 | 21.1 | 11.5 | 57.6 | 0 |  |  |  |  |  |  |  |  | 
CO[C@H]1/C=C/O[C@@]2(C)Oc3c(C)c(O)c4c(O)c(c(/C=N/N5CCN(C)CC5)c(O)c4c3C2=O)NC(=O)/C(C)=C\C=C\[C@H](C)[C@H](O)[C@@H](C)[C@@H](O)[C@@H](C)[C@H](OC(C)=O)[C@@H]1C [RIFAMPIN] |  |  |  |  |  | 0.063 (≈ 0.0766 µM) |  |  |  |  |  |  |  | 
COc1cccc(C(=O)NNC(=O)c2ccc3[nH]c(-c4ccc([N+](=O)[O-])o4)nc3c2)c1 | 11.8 | 13.1 | 5.98 | 72.4 | 2.82 | 25 (≈ 59.3 µM) | 31.2 (≈ 74.2 µM) | 15.6 (≈ 37.1 µM) | 7.81 (≈ 18.5 µM) | 15.6 (≈ 37.1 µM) | 15.6 (≈ 37.1 µM) | 15.6 (≈ 37.1 µM) | 31.2 (≈ 74.2 µM) | 62.5 (≈ 148 µM)
CC(=O)N[C@@H](CC(C)C)C(=O)N[C@@H](CC(C)C)C(=O)N[C@H](C=O)CCCNC(=N)N [LEUPEPTIN] |  |  |  |  | 91.6 |  |  |  |  |  |  |  |  | 
COc1ccc(C(=O)NNC(=O)c2ccc3[nH]c(-c4ccc([N+](=O)[O-])o4)nc3c2)cc1OC | 12.2 | 8.71 | 4.8 | 94.8 | 34.5 | > 25 | 62.5 (≈ 138 µM) | 31.2 (≈ 69.2 µM) | 15.6 (≈ 34.6 µM) | 15.6 (≈ 34.6 µM) | 15.6 (≈ 34.6 µM) | 31.2 (≈ 69.2 µM) | 15.6 (≈ 34.6 µM) | 15.6 (≈ 34.6 µM)
COc1ccc(C(=O)NNC(=O)c2ccc3[nH]c(-c4ccc([N+](=O)[O-])s4)nc3c2)cc1OC | 13.8 | 21.4 | 16.1 | 70.8 | 38.2 |  |  |  |  |  |  |  |  | 
CCN(CC)CCCC(C)Nc1ccnc2cc(Cl)ccc12 (centres undefined) [CHLOROQUINE] | >30 |  | 1.3 | 94.2 | 24.1 |  |  |  |  |  |  |  |  | 
O=C(NNC(=O)c1cc2ccccc2cc1O)c1ccc2[nH]c(-c3ccc([N+](=O)[O-])s3)nc2c1 | 18.8 | 11.1 | 1.8 | 75.8 | 14.1 | > 25 | 31.2 (≈ 66 µM) | 31.2 (≈ 66 µM) | 62.5 (≈ 132 µM) | 31.2 (≈ 66 µM) | 62.5 (≈ 132 µM) | 62.5 (≈ 132 µM) | 62.5 (≈ 132 µM) | 62.5 (≈ 132 µM)
O=C(NNC(=O)c1ccc2[nH]c(-c3ccc([N+](=O)[O-])s3)nc2c1)c1cccc(Cl)c1 | 7.4 | 16 | 27.2 | 78.6 | 44.9 |  |  |  |  |  |  |  |  | 
O=C(NNC(=O)c1ccc2[nH]c(-c3ccc([N+](=O)[O-])s3)nc2c1)c1ccccc1 | 12 | 10.8 | 10.1 | 86.2 | 39.2 |  |  |  |  |  |  |  |  | 
CC(C)CC(=O)N[C@H](C(=O)N[C@H](C(=O)N[C@@H](CC(C)C)[C@@H](O)CC(=O)N[C@@H](C)C(=O)N[C@@H](CC(C)C)[C@@H](O)CC(=O)O)C(C)C)C(C)C [PEPSTATIN] |  |  |  |  | 95.5 |  |  |  |  |  |  |  |  | 
O=C(NNC(=O)c1ccc2[nH]c(-c3ccc([N+](=O)[O-])s3)nc2c1)c1cccc(Oc2ccccc2)c1 | 11 | 19.1 | 7.28 | 76.5 | 0 |  |  |  |  |  |  |  |  | 
